From PubChem
ROMK mod – modulators of human ROMK potassium channel. P48048. Tet-inducible ROMK, thallium flux fluorescence; actives lie on both sides. B-score at 10 µM. actives 2% (n = 130,000). AID 1918;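 active = signal ratio slope over the read window, or its plate-corrected B-score, at least 3 SD from the plate mean, either direction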;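 note: B-score of the F/F0 ratio slope over 7 to 12 s after thallium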
Target sequence (P48048 whole entry, looked up): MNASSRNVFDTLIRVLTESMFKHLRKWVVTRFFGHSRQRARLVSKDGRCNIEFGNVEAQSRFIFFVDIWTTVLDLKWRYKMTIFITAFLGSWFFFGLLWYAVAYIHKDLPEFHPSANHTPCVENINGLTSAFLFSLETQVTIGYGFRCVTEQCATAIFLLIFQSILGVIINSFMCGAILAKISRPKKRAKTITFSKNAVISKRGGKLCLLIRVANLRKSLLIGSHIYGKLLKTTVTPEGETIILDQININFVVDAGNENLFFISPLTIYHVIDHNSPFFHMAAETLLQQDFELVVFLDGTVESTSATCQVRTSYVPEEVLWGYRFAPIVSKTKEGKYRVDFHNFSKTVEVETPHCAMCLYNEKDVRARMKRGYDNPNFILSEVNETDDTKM
b-catenin transl – modulators of beta-catenin nuclear translocation; HeLa beta-catenin nuclear translocation, immunofluorescence imaging; nuclear translocation activity, % at 5 µM; actives 0.3% (n = 190,000); AID 1665;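 active = nuclear translocation activity above 50% at 5 µM, with a well cell count of 50 or more; inconclusive = wells under 50 cells across six images, flagged as toxic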;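 note: per-cell ratio of nuclear to cytoplasmic median beta-catenin stain intensity; plate controls were DMSO negative control for no effect and GSK-3 inhibitor IX positive control for full effect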
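Signal – beta-catenin immunofluorescence imaging with DAPI · Test system – human HeLa cell line · Dosing – 5 µM primary single dose, 0.1% DMSO, 0.02–20 µM confirmation series · Measure – % activation, nuclear-to-cytoplasmic median beta-catenin signal ratio per cell · Incubation – 24 h compound exposure at 37°C, 5% CO2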
Cl transport mod – KCC2 (human) Cl- transport modulation | Q9H2X9 | KCC2 cells, thallium flux FluoZin-2 fluorescence | B-score of Tl+ flux slope (higher = more flux/activation; lower = inhibition) at 10 µM | actives 2.2% (n = 190,000);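 active = thallium flux slope and its plate-corrected score both differing from the plate sample mean at a set confidence after two filtering rounds, in either direction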;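 note: slope of fluorescence scaled to starting intensity during 10 to 20 s after thallium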
MT stabilizer – microtubule stabilization, imaging screen; HeLa tubulin immunostaining HCS, 24 h; share of cells brighter than vehicle mean+2SD; % tubulin-high responders, % at 10 µM; actives 0.83% (n = 200,000);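 active = plate Z-score above 3 for both tubulin-high and condensed-nucleus cell shares, with cell loss under 80%, at 10 µM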;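 note: anti alpha tubulin signal scored within the nucleus-defined area of each cell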
DTT redox prof – compounds producing H2O2 with reducing agent – biochemical, NIH compound library profiling, artefact control for MLSCN library redox annotation, primary screen; DTT-dependent redox cycling H2O2, phenol red/HRP absorbance; 100% = 100 µM peroxide control, 0% = buffer; activation, % at 10 µM; actives 0.03% (n = 200,000);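 active = activation of at least 50% relative to the plate's high and low controls in the primary single-dose screen; inactive = activation below 50%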;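 note: compound incubated with DTT at 0.8 mM final as the reducing agent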
KCC2 sec1 – confirmation of human KCC2 transport modulators; normalised thallium flux (F/F0 slope) at 10 µM; actives 15% (n = 3,700); HEK293-KCC2, thallium flux, FluoZin2 fluorescence; active compounds read high; shares compounds with Cl transport mod;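 active = thallium flux slope above the same plate's solvent-only control mean plus 3 SD; inconclusive = the two replicate wells disagree; inactive = no significant difference from solvent-only control wells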
KCC2 bumet counter – thallium flux despite bumetanide block in KCC2 cells, secondary assay 3; shares compounds with Cl transport mod; HEK293-KCC2 + bumetanide/ouabain, thallium flux FluoZin2; active compounds read high; normalized thallium flux at 10 µM; actives 49% (n = 3,700); AID 1714;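 active = thallium entry rate above the same plate's blocked-transporter control wells by more than 3 SD; inconclusive = the two repeat wells disagree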;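 note: raw slope of fluorescence over initial fluorescence between 10 and 20 s after thallium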
KCC2 sec2 – KCC2 (human) modulation, second secondary assay; HEK293-KCC2, thallium flux FluoZin2 fluorescence; actives lie on both sides; F/F0 rise rate, 10–20 s post-thallium; AID 1715; shares compounds with Cl transport mod; actives 23% (n = 3,700); normalized thallium flux at 10 µM;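 active = thallium flux slope more than 3 SD above or below the plate's solvent-only control mean, mostly below; inconclusive = the two repeat wells disagreed; inactive = no significant shift from solvent-only controls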;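 note: raw slope with 0.1% DMSO as baseline and bumetanide as block control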
HEK counter1 – acts in parental HEK cells, KCC2 counter-screen | AID 1716 | thallium flux rate (normalised fluorescence) at 10 µM | HEK293 parental cells, thallium flux FluoZin2, ouabain; baseline-ratio fluorescence slope, 10–20 s after thallium | shares compounds with Cl transport mod | actives 46% (n = 3,700);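 active = thallium flux rate significantly above the same plate's solvent-only control wells, beyond their mean plus 3 SD; inconclusive = the two replicate wells gave conflicting results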
KCC2 retest ouab – confirmation of human KCC2 modulators with ouabain | shares compounds with Cl transport mod | HEK293-KCC2, thallium flux FluoZin2 fluorescence; bidirectional: low = inhibitor, high = activator | raw Tl+ flux slope (below DMSO = inhibition, above = activation) at 10 µM | actives 48% (n = 3,700) | AID 1717;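 active = thallium flux slope beyond 3 SD from same-plate DMSO control mean in most replicates, usually higher, sometimes lower; inconclusive = repeat tests gave conflicting results; inactive = no significant difference from controls in most replicates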;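 note: slope of initial-normalized fluorescence between seconds 10 and 20 after thallium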
HEK counter2 – counter-screen for KCC2 modulators: effect in parental HEK293 cells | shares compounds with Cl transport mod | thallium flux FluoZin-2 fluorescence slope | thallium flux slope at 10 µM | actives 33% (n = 3,700);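 active = thallium flux slope above the same plate's solvent-control mean plus 3 SD in both duplicate wells; inconclusive = duplicate wells that disagreed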;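 note: run without ouabain in cells lacking the KCC2 cotransporter; slope of fluorescence scaled to its starting value between 10 and 20 s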
* marks the source's active call; other numbers are inactive results; ? = inconclusive; nt = no result shown. The list is not random: actives were taken first. Their share in the collection is about 3.7%.

SMILES	ROMK mod	b-catenin transl	Cl transport mod	MT stabilizer	DTT redox prof	KCC2 sec1	KCC2 bumet counter	KCC2 sec2	HEK counter1	KCC2 retest ouab	HEK counter2
Cc1cc(-c2n[nH]c(=S)n2/N=C/c2ccc(C)s2)n[nH]1	0.61	-1	0.41	2	0	nt	nt	nt	nt	nt	nt
COc1ccc(/C=C(\C#N)C(=O)OCC(=O)Nc2ccc(-c3nc4ccc(C)cc4s3)cc2)cc1	0.7	0	-0.018	3	0	nt	nt	nt	nt	nt	nt
Cn1c(C(=O)NCCCN2CCN(c3ccccc3F)CC2)cc2c(=O)n(C)c3ccccc3c21	nt	nt	-3.1	6	0	0.0074	0.0046	0.024*	0.0076	?	0.011
CC(=O)c1cc(NC(=O)c2cccc(C(F)(F)F)c2)c(=O)oc1/C=C/N(C)C	nt	nt	-2.2	1	2	nt	nt	nt	nt	nt	nt
COc1ccc(S(=O)(=O)Nc2nc3ccccc3nc2Nc2ccc3c(c2)OCO3)cc1	-0.63	3	1.7	2	0	nt	nt	nt	nt	nt	nt
COc1ccc(COC(=O)NNC(=O)c2ccccc2Cl)cc1	0.054	-3	0.67	1	0	nt	nt	nt	nt	nt	nt
COc1cc(/C=N/NC(=O)c2ccc(F)cc2)ccc1OC(=O)c1ccco1	0.039	nt	0.34	1	0	nt	nt	nt	nt	nt	nt
S=C(Nc1ccccc1)Nc1ccccc1-n1cccc1	nt	0	8.5*	nt	nt	0.014*	0.05*	0.039	0.017*	?	0.016*
O=C(Nc1nc(-c2nc3ccccc3s2)cs1)C1COc2ccccc2O1 (configuration not stated)	nt	-2	2.5*	6	0	0.0068	0.0083*	0.029	?	0.02	0.011*
O=C1/C(=C/c2cccs2)SC(=S)N1NS(=O)(=O)c1ccccc1	0.88	1	8.8*	nt	nt	0.014*	0.029*	0.036	0.016*	0.026	0.014*
NC(=O)c1cnn(-c2ccc3ccccc3c2)c1N	0.68	-3	-0.73	2	-2	nt	nt	nt	nt	nt	nt
CCOC(=O)Cc1csc(NC(=O)CC(C)(C)CC(=O)O)n1	nt	7	-0.049	nt	nt	nt	nt	nt	nt	nt	nt
Cc1ccc(-c2ccc(SCC(=O)Nc3nonc3C)nn2)cc1	nt	1	-5.7*	3	2	0.0055	0.004	0.023*	0.0058*	0.013*	0.0095
CCn1ncc(CN2CCCC(CNC(=O)c3ccc(F)cc3)C2)c1C (configuration not stated)	0.57	0	-6.2*	2	0	0.016	0.0052	0.028	0.0075	0.017	0.011
COc1cc(-c2nnc(SC/C=C/c3ccccc3)n2N)cc(OC)c1OC	nt	0	-6*	2	2	0.008	0.005	0.032	0.0071	0.018	0.011
O=C(N/N=C/c1ccc([N+](=O)[O-])o1)c1sc2ccccc2c1Cl	nt	2	17*	nt	nt	0.018*	0.1*	0.033	0.019*	0.054*	0.012*
CC1(C)N(O)CC(c2cccs2)=[N+]1[O-]	0.16	1	2.9*	3	-2	0.0082	0.0054	0.028	0.0067	0.02	0.0099
CC(CCc1ccccc1)NC(=O)/C=C/c1ccc(Cl)cc1 (configuration not stated)	0.73	nt	-8.1*	3	0	0.0073	0.0056	0.027	0.0065	0.018	0.0093
O=C1CSC(c2cn(-c3ccccc3)nc2-c2cc3ccccc3o2)N1Cc1ccccc1 (configuration not stated)	0.21	nt	1.4	2	1	nt	nt	nt	nt	nt	nt
COc1ccc(C(=O)N2N=C(c3ccccc3)CC2(O)C(F)(F)F)cc1 (configuration not stated)	2.1	-1	11*	1	0	0.0054	0.017*	0.035	0.014*	0.026*	0.017*
O=C(N/N=C/c1ccc2cccc(OCc3ccccc3)c2n1)c1ccc(Cl)cc1	0.74	2	4.9*	4	-4	0.022*	0.048*	0.031	0.014*	0.025*	?
CCNC(=O)Nc1ccc(-n2nc(C)c(C(=O)OCC)c2C)nc1	-0.24	2	-0.81	2	0	nt	nt	nt	nt	nt	nt
CCOC(=O)c1cnn(-c2nc(OCC)cc(OCC)n2)c1C	nt	0	-0.59	1	0	nt	nt	nt	nt	nt	nt
CCCCCn1c(C(Cc2ccccc2)NC(C)=O)nc2ccccc21 (configuration not stated)	nt	-2	-0.36	3	-1	nt	nt	nt	nt	nt	nt
COc1ccc2nc(SCC(=O)Nc3nccs3)[nH]c2c1	nt	-1	0.46	3	1	nt	nt	nt	nt	nt	nt
SMILES	ROMK mod	b-catenin transl	Cl transport mod	MT stabilizer	DTT redox prof	KCC2 sec1	KCC2 bumet counter	KCC2 sec2	HEK counter1	KCC2 retest ouab	HEK counter2
O=C(C[n+]1ccccc1)c1ccc(-c2ccccc2)cc1	-0.2	1	-4.6*	2	0	0.015	0.0047	0.022*	0.0078	0.014	0.011
COc1cccc(/C=N\n2c(C)nnc2C)c1OC	nt	-2	nt	4	-1	nt	nt	nt	nt	nt	nt
Cc1ccc(O)c(C(=O)CC(=O)c2ccccc2Cl)c1	nt	0	nt	2	0	?	0.064*	0.03	0.038*	0.055*	0.012*
COc1ccccc1OCCCCN1CCN(c2ccccc2OC)CC1	nt	nt	-0.19	5	0	nt	nt	nt	nt	nt	nt
COc1ccc(N(CC(=O)Nc2ccccc2F)S(=O)(=O)c2ccc(C)c([N+](=O)[O-])c2)cc1	0.2	0	-1.9	5	-1	nt	nt	nt	nt	nt	nt
CCS(=O)(=O)N1N=C(c2cccc(NS(C)(=O)=O)c2)CC1c1ccc(C)cc1 (configuration not stated)	-0.91	1	-0.34	6	-1	nt	nt	nt	nt	nt	nt
Cc1[nH][nH]c(=O)c1C(c1ccc(-c2ccc(Cl)c(Cl)c2)o1)c1c(C)[nH][nH]c1=O	-2.1	nt	-3.9*	2	0	0.0069	0.0047	0.022*	0.0074	0.015*	0.0093
O=C(c1cccc(C(F)(F)F)c1)c1c[nH]c(C(=O)NCC2CCCO2)c1 (configuration not stated)	-1.1	-2	-0.81	6	-2	nt	nt	nt	nt	nt	nt
COc1ccc(C(=O)Nc2ccc(/C(C)=N/NC(=O)c3ccccc3O)cc2)cc1OC	-0.34	-4	-1.6	4	0	nt	nt	nt	nt	nt	nt
Cc1nnc(N/N=C\c2ccc(-c3ccccc3[N+](=O)[O-])o2)n1N	-0.27	-4	-1.4	4	0	nt	nt	nt	nt	nt	nt
C=CCN1C(c2ccc(OCC)cc2)=CS/C1=C(\C#N)c1nnc2n1CCCCC2	nt	0	-5.8*	4	-3	0.013	0.0041	0.02*	0.0061*	0.011*	0.0083
FC(F)(F)c1cccc(NCc2n[nH]c(=S)n2C2CCCCC2)c1	-0.9	0	5.9*	3	-1	0.009	0.019*	0.035	?	?	0.011
O=C(O)C(Cc1c[nH]c2ccccc12)N1C(=O)C2C3c4ccccc4C(c4ccccc43)C2C1=O (configuration not stated)	1.5	0	-0.27	3	1	nt	nt	nt	nt	nt	nt
